Active and inactive are the calls of the source. No cut-off for these calls is given here.
Tests used:
[1] = tested on: Human alphaherpesvirus 1; experiment: Antiviral activity against Herpes simplex virus 1 TK-KOS-ACV infected in human HELF cells assessed as reduction in virus-induced cytopathogenicity incubated for 7 days by microscopic analysis; format: functional, organism-based
[2] = tested on: Cytomegalovirus; experiment: Antiviral activity against Cytomegalovirus Davis infected in human HELF cells assessed as reduction in virus-induced cytopathogenicity incubated for 7 days by Giemsa staining based microscopic analysis; format: functional, organism-based; settings: Human betaherpesvirus 5, Davis, 168 h
Summary of the method: (§1)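 Confluent HEL fibroblasts infected with CMV (Davis or AD-169) at 100 PFU/well for 2 h. Residual virus removed, then medium with graded compound concentrations added (duplicate). Incubated 7 days at 37 °C. Cytopathogenicity scored microscopically after ethanol fixation and Giemsa staining. EC50 read from plots of % cytopathogenicity versus concentration.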

[3] = tested on: Cytomegalovirus; experiment: Antiviral activity against Cytomegalovirus AD169 infected in human HELF cells assessed as reduction in virus-induced cytopathogenicity incubated for 7 days by Giemsa staining based microscopic analysis; format: functional, organism-based; settings: Human betaherpesvirus 5, AD169, HELF, 168 h; summary of the method: as §1
[4] = Cytotoxicity against human HELF cells assessed as reduction in cell viability incubated for 3 days by coulter counter method; format: cell-based; settings: 72 h
Summary of the method: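 HEL cells seeded at 5 x 10^3/well and allowed to proliferate 24 h, then exposed to graded compound concentrations for 3 days at 37 °C. Cell number counted with a Coulter counter.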

[5] = tested on: Human alphaherpesvirus 2; experiment: Antiviral activity against Herpes simplex virus 2 G infected in human HELF cells assessed as reduction in virus-induced cytopathogenicity incubated for 7 days by microscopic analysis; format: functional, organism-based; settings: for EC50: Human alphaherpesvirus 2, G, 168 h
[6] = Cytotoxicity against human HELF cells assessed as minimum cytotoxic concentration by observing alteration in cell morphology incubated for 3 days by microscopic analysis; format: cell-based; settings: for MCC at 72 h: HELF cells
Summary of the method: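 Read-out is the minimum cytotoxic concentration (MCC): the lowest compound concentration giving a microscopically detectable change in cell morphology. Measured on confluent human embryonic lung (HEL) fibroblast cultures exposed to a range of compound concentrations.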

[7] = tested on: Sindbis virus; experiment: Antiviral activity against Sindbis virus infected in vero cells assessed as reduction in virus-induced cytopathogenicity incubated for 7 days by microscopic analysis; format: functional, organism-based
[8] = tested on: Influenza B virus; experiment: Antiviral activity against Influenza B virus (B/Ned/537/05) infected in dog MDCK cells assessed as reduction in virus-induced cytopathogenicity incubated for 7 days by MTS assay; format: functional, organism-based
[9] = tested on: Influenza A virus; experiment: Antiviral activity against Influenza A virus (A/Ned/378/05(H1N1)) infected in dog MDCK cells assessed as reduction in virus-induced cytopathogenicity incubated for 7 days by microscopic analysis; format: functional, organism-based
[10] = tested on: A549; experiment: Antiproliferative activity against human A549 cells assessed as reduction in cell viability incubated for 72 hrs by MTT assay; format: functional, cell-based; settings: A549, 72 h
Summary of the method: (§2)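 Cells (ATCC) grown in DMEM with 10 FBS, penicillin/streptomycin, 2 mM glutamine, 37 °C, 5 CO2. 5000 cells/well seeded; after 24 h, freshly prepared dilutions at five concentrations (0.01–100 μM) added for 72 h. MTT read-out; absorbance converted to percentage growth by NIH formulas. Two experiments in quadruplicate; IC50 by linear regression.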

[11] = tested on: SW-620; experiment: Antiproliferative activity against human SW620 cells assessed as reduction in cell viability incubated for 72 hrs by MTT assay; format: functional, cell-based; settings: SW-620, 72 h; summary of the method: as §2
[12] = tested on: Human alphaherpesvirus 3; experiment: Antiviral activity against thymidine kinase positive Varicella zoster virus infected in human HELF cells assessed as reduction in virus-induced cytopathogenicity incubated for 7 days by Giemsa staining based microscopic analysis; format: functional, organism-based; settings: Human alphaherpesvirus 3, HELF, 168 h
[13] = tested on: Influenza A virus H3N2; experiment: Antiviral activity against Influenza A virus (A/HK/7/87(H3N2)) infected in dog MDCK cells assessed as reduction in virus-induced cytopathogenicity incubated for 7 days by microscopic analysis; format: functional, organism-based; settings: A/Hong Kong/7/1987(H3N2)
[14] = tested on: Reovirus sp.; experiment: Antiviral activity against Reovirus infected in vero cells assessed as reduction in virus-induced cytopathogenicity incubated for 7 days by microscopic analysis; format: functional, organism-based
[15] = tested on: Human coronavirus 229E; experiment: Antiviral activity against Human coronavirus 229E infected in human HELF cells assessed as reduction in virus-induced cytopathogenicity incubated for 7 days by microscopic analysis; format: functional, organism-based
[16] = tested on: MCF7; experiment: Antiproliferative activity against human MCF7 cells assessed as reduction in cell viability incubated for 72 hrs by MTT assay; format: functional, cell-based; settings: MCF7, 72 h; summary of the method: as §2
[17] = tested on: Influenza B virus; experiment: Antiviral activity against Influenza B virus (B/Ned/537/05) infected in dog MDCK cells assessed as reduction in virus-induced cytopathogenicity incubated for 7 days by microscopic analysis; format: functional, organism-based
[18] = tested on: HFF; experiment: Cytotoxicity against human HFF cells assessed as reduction in cell viability incubated for 72 hrs by MTT assay; format: cell-based; summary of the method: as §2
[19] = tested on: Human alphaherpesvirus 1; experiment: Antiviral activity against Herpes simplex virus 1 KOS infected in human HELF cells assessed as reduction in virus-induced cytopathogenicity incubated for 7 days by microscopic analysis; format: functional, organism-based; settings: strain KOS
[20] = tested on: Coxsackievirus B4; experiment: Antiviral activity against Human coxsackievirus B4 infected in vero cells assessed as reduction in virus-induced cytopathogenicity incubated for 7 days by microscopic analysis; format: functional, organism-based
[21] = tested on: Influenza A virus; experiment: Antiviral activity against Influenza A virus (A/Ned/378/05(H1N1)) infected in dog MDCK cells assessed as reduction in virus-induced cytopathogenicity incubated for 7 days by MTS assay; format: functional, organism-based
[22] = tested on: HepG2; experiment: Antiproliferative activity against human HepG2 cells assessed as reduction in cell viability incubated for 72 hrs by MTT assay; format: functional, cell-based; settings: HepG2, 72 h; summary of the method: as §2
[23] = tested on: Influenza A virus H3N2; experiment: Antiviral activity against Influenza A virus (A/HK/7/87(H3N2)) infected in dog MDCK cells assessed as reduction in virus-induced cytopathogenicity incubated for 7 days by MTS assay; format: functional, organism-based; settings: A/Hong Kong/7/1987(H3N2)
[24] = tested on: Human adenovirus 2; experiment: Antiviral activity against Human adenovirus 2 infected in human HELF cells assessed as reduction in virus-induced cytopathogenicity incubated for 7 days by microscopic analysis; format: functional, organism-based
[25] = tested on: CFPAC-1; experiment: Antiproliferative activity against human CFPAC-1 cells assessed as reduction in cell viability incubated for 72 hrs by MTT assay; format: functional, cell-based; settings: Homo sapiens, CFPAC-1, 72 h; read-out: IC50; summary of the method: as §2
[26] = tested on: HCT-116; experiment: Antiproliferative activity against human HCT116cells assessed as reduction in cell viability incubated for 72 hrs by MTT assay; format: functional, cell-based; settings: HCT-116, 72 h; summary of the method: as §2
[27] = tested on: HeLa; experiment: Antiproliferative activity against human HeLa cells assessed as reduction in cell viability incubated for 72 hrs by MTT assay; format: functional, cell-based; summary of the method: as §2
[28] = tested on: Human alphaherpesvirus 3; experiment: Antiviral activity against thymidine kinase deficient Varicella zoster virus infected in human HELF cells assessed as reduction in virus-induced cytopathogenicity incubated for 7 days by Giemsa staining based microscopic analysis; format: functional, organism-based; settings: Human alphaherpesvirus 3, HELF, 168 h

Compound: Nc1ccn(C[C@@H](CO)OCP(=O)(O)O)c(=O)n1 [CIDOFOVIR]
- EC50 ([1]; Human alphaherpesvirus 1, TK-KOS-ACV, 168 h): 4.5 µM
- EC50 [2]: 0.65 µM
- EC50 [3]: 0.43 µM
- CC50 [4]: 214 µM
- EC50 [5]: 5.3 µM
- MCC ([6]; 72 h): 250 to 300 µM

Compound: Nc1nc(O)c2ncn(COC(CO)CO)c2n1 [GANCICLOVIR]
- EC50 [2]: 2.3 µM
- EC50 [3]: 3.15 µM
- CC50 [4]: > 350 µM
- EC50 [5]: 0.3 µM
- MCC at 72 h [6]: > 350 µM

Compound: O=C1O[C@H]([C@@H](O)Cn2cc(C3CC3)nn2)C(OCc2ccccc2)=C1OCc1ccccc1
- Activity [7]: inactive
- Activity [8]: inactive
- Activity [1]: inactive
- Activity [9]: inactive
- IC50 [10]: 43.9 µM
- IC50 [11]: 54.2 µM
- EC50 [12]: > 100 µM
- Activity [13]: inactive
- EC50 [2]: > 20 µM
- Activity [14]: inactive
- Activity [15]: inactive
- EC50 [3]: 44.7 µM
- IC50 [16]: 25.9 µM
- Activity [17]: inactive
- IC50 [18]: 24.3 µM
- Activity [19]: inactive
- Activity [20]: inactive
- Activity [5]: inactive
- Activity [21]: inactive
- IC50 [22]: 38.1 µM
- Activity [23]: inactive
- Activity [24]: inactive
- MCC at 72 h [6]: 100 µM
- IC50 [25]: 47.7 µM
- IC50 [26]: 30.4 µM
- IC50 [27]: 26.5 µM
- EC50 [28]: > 100 µM

Compound: C[Si](C)(C)c1cn(C[C@H](O)[C@H]2OC(=O)C(OCc3ccccc3)=C2OCc2ccccc2)nn1
- Activity [7]: inactive
- Activity [8]: inactive
- Activity [1]: inactive
- Activity [9]: inactive
- IC50 [11]: 56 µM
- EC50 [12]: > 20 µM
- Activity [13]: inactive
- EC50 [2]: 12.1 µM
- Activity [14]: inactive
- Activity [15]: inactive
- EC50 [3]: > 100 µM
- CC50 [4]: 22.3 µM
- IC50 [16]: 12.1 µM
- Activity [17]: inactive
- IC50 [18]: 20 µM
- Activity [19]: inactive
- Activity [20]: inactive
- Activity [5]: inactive
- Activity [21]: inactive
- IC50 [22]: 24.1 µM
- Activity [23]: inactive
- Activity [24]: inactive
- MCC at 72 h [6]: 100 µM
- IC50 [25]: 52.6 µM
- IC50 [26]: 31.8 µM
- IC50 [27]: 22.3 µM
- EC50 [28]: > 20 µM

Compound: O=C1O/C(=C\Cn2cc(CCO)nn2)C(OCc2ccccc2)=C1OCc1ccccc1
- Activity [7]: inactive
- Activity [8]: inactive
- Activity [1]: inactive
- Activity [9]: inactive
- IC50 [10]: > 100 µM
- IC50 [11]: 41.9 µM
- EC50 [12]: > 100 µM
- Activity [13]: inactive
- EC50 [2]: > 100 µM
- Activity [14]: inactive
- Activity [15]: inactive
- EC50 [3]: > 100 µM
- IC50 [16]: 37.2 µM
- Activity [17]: inactive
- IC50 [18]: 25.6 µM
- Activity [19]: inactive
- Activity [20]: inactive
- Activity [5]: inactive
- Activity [21]: inactive
- IC50 [22]: 39 µM
- Activity [23]: inactive
- Activity [24]: inactive
- MCC at 72 h [6]: > 100 µM
- IC50 [25]: 43.4 µM
- IC50 [26]: 27.9 µM
- IC50 [27]: 27.9 µM
- EC50 [28]: 78.1 µM

Reference: ChEMBL document CHEMBL4406859, “Antitumor and antiviral activities of 4-substituted 1,2,3-triazolyl-2,3-dibenzyl-L-ascorbic acid derivatives” (Eur J Med Chem, 2019)
